Among the data in ChEMBL document CHEMBL1157391, “Apratoxin E, a cytotoxic peptolide from a guamanian collection of the marine cyanobacterium Lyngbya bouillonii” (J Nat Prod, 2008) are IC50 values, retold here.

What all share (format): functional, cell-based
Experiment [1] deals with HeLa. In words: Antiproliferative activity against human HeLa cells after 48 hrs by MTT assay. Summed up: (§1)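 Cells grown in high-glucose DMEM with 10% FBS at 37 °C under humidified 5% CO2. Seeded in 96-well plates at 10 000 (HT29), 3000 (HeLa) or 5000 (U2OS) cells per well. Treated 24 h later with a concentration series; solvent controls were 1% EtOH or 1% DMSO. Viability read by MTT after 48 h incubation.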

For experiment [2], the system named is HT-29. In words: Antiproliferative activity against human HT29 cells after 48 hrs by MTT assay. The following applies: HT-29, 48 h. A digest of the protocol: as §1
Experiment [3] has as its system U2OS. Kind of experiment: Antiproliferative activity against human U2OS cells after 48 hrs by MTT assay. Summed up: as §1

*1 amine or outer side, *2 acyl side, *3 side chain or, on linkers, in order; H or OH if unused. Where a SMILES comes first, the peptide text is derived from it. Bridges are numbered along the chain shown (N, C = ends). Roman numbers before positions name the chains, in order. [ ]: non-standard residue; d: D form. Actinocin(1to9) = Cc1c2oc3c(C)ccc(C(=O)[*:2])c3nc-2c(C(=O)[*:1])c(N)c1=O; NMeV = CN[C@H](C(=O)O)C(C)C; Sar = CNCC(=O)O

Consider `CC[C@H](C)[C@H]1C(=O)N2CCC[C@H]2C(=O)O[C@H](C(C)(C)C)C[C@@H](C)C[C@H](O)[C@H](C)C2=N[C@@H](/C=C(\C)C(=O)N[C@@H](Cc3ccc(OC)cc3)C(=O)N(C)[C@@H](C)C(=O)N1C)CS2` [APRATOXIN A], for which the IC50 in experiment [1] was determined as 10 nM; in experiment [2], 1.4 nM; in experiment [3], 10 nM.

Consider `CC[C@H](C)[C@H]1C(=O)N2CCC[C@H]2C(=O)O[C@H](C(C)(C)C)C[C@@H](C)C/C=C/C2=N[C@@H](CCC(=O)N[C@@H](Cc3ccc(OC)cc3)C(=O)N(C)[C@@H](C)C(=O)N1C)CS2` [APRATOXIN E], for which the results for the IC50 in experiment [1], in experiment [2] and in experiment [3] were 72 nM, 21 nM and 59 nM, respectively.

Consider `Cc1c2oc3c(C)ccc(C(=O)N[C@@H]4C(=O)N[C@H](C(C)C)C(=O)N5CCC[C@H]5C(=O)N(C)CC(=O)N(C)[C@@H](C(C)C)C(=O)O[C@@H]4C)c3nc-2c(C(=O)N[C@@H]2C(=O)N[C@H](C(C)C)C(=O)N3CCC[C@H]3C(=O)N(C)CC(=O)N(C)[C@@H](C(C)C)C(=O)O[C@@H]2C)c(N)c1=O` [DACTINOMYCIN] (I: T[dV]P[Sar][NMeV] / II: T[dV]P[Sar][NMeV]; ester I:1-I:C, II:1-II:C; linker I:N-II:N via Actinocin(1to9)), for which the IC50 in experiment [1] was 0.4 nM; in experiment [2], 2.9 nM; in experiment [3], 3.2 nM.

Take `CC[C@H](C)[C@H]1C(=O)N2CCC[C@H]2C(=O)O[C@H](C(C)(C)C)C[C@@H](C)C/C=C(\C)C2=N[C@@H](/C=C(\C)C(=O)N[C@@H](Cc3ccc(OC)cc3)C(=O)N(C)[C@@H](C)C(=O)N1C)CS2` [E-DEHYDROAPRATOXIN A]: the results for the IC50 in experiment [1], in experiment [2] and in experiment [3] were 121 nM, 41 nM and 160 nM, respectively.

Turning to `CC(=O)O[C@H]1C(=O)[C@@]2(C)[C@H]([C@H](OC(=O)c3ccccc3)[C@]3(O)C[C@H](OC(=O)[C@H](O)[C@@H](NC(=O)c4ccccc4)c4ccccc4)C(C)=C1C3(C)C)[C@]1(OC(C)=O)CO[C@@H]1C[C@@H]2O` [PACLITAXEL], the IC50 was found to be 1.5 nM in experiment [1], 1.9 nM in experiment [2] and 24 nM in experiment [3].
